Results from paper PMC5024769 (Drug Design, Development and Therapy, 2016).
“Also recorded” adds a separate entry of the source.

What was measured:
[1] = In vitro stability in rat plasma; format: in vitro ADME; settings: 60 minutes incubation with rat plasma
Outline: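 Rat plasma was separated by centrifugation and diluted with pH 7.4 phosphate buffer to 80% final. Test compound (20 µM final) was incubated at 37°C for 60 min with agitation, then quenched with MeOH plus CH3CN. Analysis was by HPLC-UV at 254 nm, with acetonitrile–water gradient, mobile phase pH 7.0 (NH4OH) and methyl biphenyl-4-carboxylate internal standard (20 µM). Three independent experiments in duplicate.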

[2] = system: diabetic rats (Rattus norvegicus); test: Blood glucose after a single dose in diabetes model induced by STZ; format: in vivo; settings: for Blood glucose after single dose / Hypoglycemic activity (in words) / Blood glucose before single dose: STZ diabetic rats; for Blood glucose after single dose / Hypoglycemic activity (in words): 20 mg·kg−1 ip, single dose; for Blood glucose before single dose: value before treatment (time control)
Outline: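 Diabetes was induced in rats by single iv STZ (60 mg·kg−1 in citrate buffer, pH 4.5). After 4 weeks, male Wistar rats (180–220 g) with glycemia >300 mg/dL were used. Groups were non-diabetic, diabetic plus DMSO vehicle, and diabetic plus test compound (single 20 mg·kg−1 ip dose). Plasma glucose was read by glucometer at 0, 30, 60, 120 and 180 min. n=7/group; mean ± SEM; Student's t-test versus time control.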

[3] = system: diabetic rats (Rattus norvegicus); test: Mechanical allodynia; format: in vivo; settings: STZ diabetic rats
Outline: (§1)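 Male Wistar rats (180–220 g) were made diabetic by single iv STZ 60 mg·kg−1 (glycemia >300 mg/dL). Thermal hyperalgesia was scored as paw withdrawal latency to radiant heat on the hind paw (plantar meter). Mechanical allodynia was scored as paw withdrawal threshold to pressure (digital analgesiometer). Readings were taken before and 4 weeks after induction, then 3 and 7 days into daily test compound 50 mg·kg−1 ip (DMSO vehicle). n=5/group; mean ± SEM; two-way ANOVA.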

[4] = system: diabetic rats (Rattus norvegicus); test: Blood glucose during 7 days' treatment of STZ diabetic rats; format: in vivo; settings: 50 mg/kg once a day for 7 days
Outline: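 Male Wistar rats (180–220 g) were made diabetic by single iv STZ (60 mg·kg−1, citrate buffer pH 4.5); after 4 weeks, those with glycemia >300 mg/dL were used. They received test compound 50 mg·kg−1 ip once daily for 7 days, with DMSO as vehicle. Plasma glucose was measured before treatment and on days 3 and 7.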

[5] = system: diabetic rats (Rattus norvegicus); test: Thermal hyperalgesia; format: in vivo; settings: STZ diabetic rats
Outline: as §1

[6] = In vitro chemical stability in buffer at pH 2.0 and pH 7.4; format: physicochemical; settings: pH 2.0, 20 µM, 37°C
Outline: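 DMSO stocks (5–10 mM) were diluted into pH 2 buffer (0.2 M KCl/0.2 M HCl) or pH 7.4 dibasic phosphate buffer, giving 20 µM test compound. Samples were held in a 37°C water bath with vigorous stirring for 0, 30, 60 and 120 min. Acid samples were then neutralised with pH 8.4 phosphate buffer. % remaining = peak area at each time / area at 0 min × 100. At least two experiments in triplicate.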

PPARγ [7] = target: T1, PPARγ (Homo sapiens, UniProt P37231); settings: cited from earlier work
T1 sequence (P37231 1-505): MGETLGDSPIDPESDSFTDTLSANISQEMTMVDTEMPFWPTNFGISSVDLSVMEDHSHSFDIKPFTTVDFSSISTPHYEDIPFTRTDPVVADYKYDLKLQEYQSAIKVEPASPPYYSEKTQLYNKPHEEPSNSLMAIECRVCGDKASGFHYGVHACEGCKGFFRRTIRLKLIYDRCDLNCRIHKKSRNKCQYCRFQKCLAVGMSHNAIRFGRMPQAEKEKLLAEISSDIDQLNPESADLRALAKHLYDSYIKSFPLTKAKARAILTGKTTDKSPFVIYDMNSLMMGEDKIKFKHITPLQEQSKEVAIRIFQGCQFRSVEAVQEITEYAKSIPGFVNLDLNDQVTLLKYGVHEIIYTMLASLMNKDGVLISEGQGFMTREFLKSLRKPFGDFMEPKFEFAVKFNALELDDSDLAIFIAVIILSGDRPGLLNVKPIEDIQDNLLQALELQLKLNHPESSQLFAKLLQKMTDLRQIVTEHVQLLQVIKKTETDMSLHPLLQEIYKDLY

[8] = system: diabetic neuropathic pain model induced by STZ in rats; settings: cited from earlier work
PPARγ [9] = target: T1, PPARγ; test: PPARγ binding assay performed by CEREP; settings: single concentration 30 µM, rosiglitazone as positive control

**Q.** For COc1ccc(S(=O)(=O)N/N=C/c2cccc(C(=O)O)c2)cc1OC [Compound 4, (E)-3-((2-(3,4-dimethoxyphenylsulfonyl) hydrazono)methyl)benzoic acid], which “Plasma stability (in words)” value [1] is on record?
**A.** very stable

**Q.** Which “Plasma stability (in words)” value [1] does the source give for COC(=O)c1cccc(/C=N/N(C)S(=O)(=O)c2ccc(OC)c(OC)c2)c1 [Compound 5, (E)-methyl 3-((2-(3,4-dimethoxyphenylsulfonyl)-2-methylhydrazono)methyl)benzoate] here?
**A.** very stable

**Q.** What about the “Solubility in DMSO” value ([2]; dosing vehicle DMSO) of the same compound?
**A.** partially insoluble in DMSO

**Q.** Which results are given for COC(=O)c1ccc(/C=N/N(C)S(=O)(=O)c2ccc(OC)c(OC)c2)cc1 [Compound 6, (E)-methyl 4-((2-(3,4-dimethoxyphenylsulfonyl)-2-methylhydrazono)methyl)benzoate]?
**A.** Plasma stability (in words) [1]: unstable; Blood glucose after single dose [2]: 255.3 ± 42.2 mg/dL; Hypoglycemic activity (in words) [2]: showed hypoglycemic activity; Blood glucose before single dose [2]: 397.1 ± 38.2 mg/dL

**Q.** With COC(=O)c1ccc(/C=N/NS(=O)(=O)c2ccc(OC)c(OC)c2)cc1 [Compound 7, (E)-methyl 4-((2-(3,4-dimethoxyphenylsulfonyl)hydrazono)methyl)benzoate] as the compound, how does the “Plasma stability (in words)” value [1] read?
**A.** unstable

**Q.** And the “Paw withdrawal threshold (PWT), after treatment” value ([3]; 50 mg·kg−1 ip, long-term administration)?
**A.** 36.7 ± 0.9 g

**Q.** What about the “Paw withdrawal threshold (PWT), before treatment” value ([3]; four weeks after induction) of the same compound?
**A.** 24.0 ± 1.4 g

**Q.** And the “Blood glucose after single dose” value [2]?
**A.** 182.2 ± 22.7 mg/dL

**Q.** And the “Hypoglycemic activity (in words)” value [2]?
**A.** showed hypoglycemic activity

**Q.** What about the “Blood glucose before single dose” value [2] of the same compound?
**A.** 384.0 ± 41.9 mg/dL

**Q.** What about the “Hypoglycemic activity (in words)” value [4] of the same compound?
**A.** promoted hypoglycemic activity only after 7 days of treatment

**Q.** What about the “Paw withdrawal latency (PWL), after 3 days of treatment” value ([5]; 50 mg·kg−1 ip) of the same compound?
**A.** 12.2 ± 0.9 s

**Q.** And the “Paw withdrawal latency (PWL), after 7 days of treatment” value ([5]; 50 mg·kg−1 ip)?
**A.** 13.3 ± 0.2 s

**Q.** And the “Paw withdrawal latency (PWL), before treatment” value ([5]; four weeks after induction)?
**A.** 8.5 ± 0.2 s

**Q.** What about the “Effect on diabetic neuropathic pain (in words)” value ([5]; long-term administration, 50 mg·kg−1 ip) of the same compound?
**A.** reduced diabetic neuropathic pain

**Q.** Which results are given for COc1ccc(S(=O)(=O)N/N=C/c2ccc(C#N)cc2)cc1OC [Compound 8, (E)-N′-(4-cyanobenzylidene)-3,4-dimethoxybenzenesulfonohydrazide]?
**A.** Plasma stability (in words) [1]: unstable; Chemical stability [6]: unstable

**Q.** What does the source list for COc1ccc(S(=O)(=O)N(C)/N=C/c2ccc(C#N)cc2)cc1OC [Compound 9, (E)-N′-(4-cyanobenzylidene)-3,4-dimethoxy-N-methylbenzene-sulfonohydrazide]?
**A.** PPARγ activity as described earlier (PPARγ [7]): partial agonist of PPARγ; Plasma stability (in words) [1]: very stable; also recorded: high chemical and plasma stability; Hypoglycemic activity (in words) [2]: did not reduce hyperglycemia; Glucose levels after 7 days ([8]; 50 mg/kg for 7 days, vehicle 410.0±58.0 mg/dL): 242.4 ± 55.3 mg/dL; Antinociceptive activity ([8]; diabetic neuropathic pain model induced by STZ in rats): antinociceptive agent

**Q.** With COc1ccc(S(=O)(=O)N/N=C/c2ccc(C(=O)O)cc2)cc1OC [Compound 10, (E)-4-((2-(3,4-dimethoxyphenylsulfonyl) hydrazono)methyl)benzoic acid] as the compound, how does the “Inhibition of control specific binding to PPARγ” value (PPARγ [9]) read?
**A.** unable to bind to PPARγ
